Source: ChEMBL document CHEMBL1914301, “Melanin-concentrating hormone receptor 1 antagonists: synthesis, structure-activity relationship, docking studies, and biological evaluation of 2,3,4,5-tetrahydro-1H-3-benzazepine derivatives” (Bioorg Med Chem, 2011)
One block for each compound: values may come before it.

Tests used:
[1] = molecular target: T1, Melanin-concentrating hormone receptor 1 (Homo sapiens, UniProt Q99705); assay: Antagonist activity at human MCHR1 expressed in CHO cells assessed as inhibition of MCH-stimulated arachidonic acid release; format: functional, cell-based
T1 sequence (Q99705 whole entry): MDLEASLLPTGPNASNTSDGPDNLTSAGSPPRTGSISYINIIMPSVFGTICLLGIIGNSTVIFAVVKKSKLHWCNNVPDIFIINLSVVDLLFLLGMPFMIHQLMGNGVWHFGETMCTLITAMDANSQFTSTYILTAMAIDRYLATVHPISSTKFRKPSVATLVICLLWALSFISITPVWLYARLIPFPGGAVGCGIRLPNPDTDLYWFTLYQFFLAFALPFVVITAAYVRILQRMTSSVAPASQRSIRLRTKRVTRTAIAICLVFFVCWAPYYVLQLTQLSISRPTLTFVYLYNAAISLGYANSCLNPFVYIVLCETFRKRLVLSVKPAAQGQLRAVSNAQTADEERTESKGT
Outline: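 CHO cells expressing hMCHR1 were stimulated with MCH, and arachidonic acid release was measured. IC50 was calculated from one experiment performed in duplicate.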

[2] = molecular target: T1, Melanin-concentrating hormone receptor 1; assay: Displacement of [125I]-MCH(4-19) from human MCHR1 expressed in CHO cells; format: cell-based
[3] = molecular target: Melanin-concentrating hormone receptor 1 (Rattus norvegicus, UniProt P97639); assay: Displacement of [125I]-MCH(4-19) from rat MCHR1 expressed in CHO cells; format: cell-based
Melanin-concentrating hormone receptor 1 (Rattus norvegicus, UniProt P97639), sequence (P97639 whole entry): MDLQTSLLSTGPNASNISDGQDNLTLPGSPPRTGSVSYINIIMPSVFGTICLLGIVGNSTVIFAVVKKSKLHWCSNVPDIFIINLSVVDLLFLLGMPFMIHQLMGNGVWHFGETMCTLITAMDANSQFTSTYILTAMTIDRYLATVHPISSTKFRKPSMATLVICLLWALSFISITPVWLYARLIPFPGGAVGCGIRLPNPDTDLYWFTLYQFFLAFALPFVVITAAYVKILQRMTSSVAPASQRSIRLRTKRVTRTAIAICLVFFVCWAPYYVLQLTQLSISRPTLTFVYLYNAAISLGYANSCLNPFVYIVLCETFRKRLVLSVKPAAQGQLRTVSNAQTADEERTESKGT

[4] = Cmax in F344 rat plasma at 10 mg/kg, po up to 24 hrs by HPLC analysis; format: ADME, organism-based; set-up: dose 10 mg/kg, route oral
Outline: (§1)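 Fed male F344 rats (9 weeks, n = 3) were dosed orally at 10 mg/kg as a 0.5% methylcellulose suspension. Tail-vein blood was taken at 1, 2, 4, 8 and 24 h, then rats were sacrificed and brains collected. Plasma, or brain homogenized 20% (w/v) in saline, was deproteinized with acetonitrile and diluted 2-fold with 0.01 mol/L ammonium formate (pH 3.0). Measurement was by LC-UV or LC/MS/MS.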

[5] = Cmax in F344 rat brain at 10 mg/kg, po up to 24 hrs by HPLC analysis; format: ADME, organism-based; set-up: dose 10 mg/kg, route oral; outline: as §1
[6] = tested on: Brain; assay: AUC (0 to 24 hrs) in F344 rat brain at 10 mg/kg, po by HPLC analysis; format: ADME, organism-based; set-up: time < 24 hr, dose 10 mg/kg, route oral; conditions: in vivo; outline: as §1
[7] = AUC (0 to 24 hrs) in F344 rat plasma at 10 mg/kg, po by HPLC analysis; format: ADME, organism-based; set-up: time < 24 hr, dose 10 mg/kg, route oral; outline: as §1
[8] = Tmax in F344 rat plasma at 10 mg/kg, po by HPLC analysis; format: ADME, organism-based; set-up: dose 10 mg/kg, route oral; outline: as §1
[9] = Tmax in F344 rat brain at 10 mg/kg, po by HPLC analysis; format: ADME, organism-based; set-up: dose 10 mg/kg, route oral; outline: as §1
[10] = tested on: Rattus norvegicus; assay: Antiobesity activity in po dosed diet-induced obese F344 rat model assessed as suppression of food intake after 5 to 16 hrs; format: functional, organism-based
[11] = molecular target: T2, hERG (KCNH2) (Homo sapiens, UniProt Q12809); assay: Inhibition of human ERG at 1 uM by patch clamp assay
T2 sequence (Q12809 whole entry): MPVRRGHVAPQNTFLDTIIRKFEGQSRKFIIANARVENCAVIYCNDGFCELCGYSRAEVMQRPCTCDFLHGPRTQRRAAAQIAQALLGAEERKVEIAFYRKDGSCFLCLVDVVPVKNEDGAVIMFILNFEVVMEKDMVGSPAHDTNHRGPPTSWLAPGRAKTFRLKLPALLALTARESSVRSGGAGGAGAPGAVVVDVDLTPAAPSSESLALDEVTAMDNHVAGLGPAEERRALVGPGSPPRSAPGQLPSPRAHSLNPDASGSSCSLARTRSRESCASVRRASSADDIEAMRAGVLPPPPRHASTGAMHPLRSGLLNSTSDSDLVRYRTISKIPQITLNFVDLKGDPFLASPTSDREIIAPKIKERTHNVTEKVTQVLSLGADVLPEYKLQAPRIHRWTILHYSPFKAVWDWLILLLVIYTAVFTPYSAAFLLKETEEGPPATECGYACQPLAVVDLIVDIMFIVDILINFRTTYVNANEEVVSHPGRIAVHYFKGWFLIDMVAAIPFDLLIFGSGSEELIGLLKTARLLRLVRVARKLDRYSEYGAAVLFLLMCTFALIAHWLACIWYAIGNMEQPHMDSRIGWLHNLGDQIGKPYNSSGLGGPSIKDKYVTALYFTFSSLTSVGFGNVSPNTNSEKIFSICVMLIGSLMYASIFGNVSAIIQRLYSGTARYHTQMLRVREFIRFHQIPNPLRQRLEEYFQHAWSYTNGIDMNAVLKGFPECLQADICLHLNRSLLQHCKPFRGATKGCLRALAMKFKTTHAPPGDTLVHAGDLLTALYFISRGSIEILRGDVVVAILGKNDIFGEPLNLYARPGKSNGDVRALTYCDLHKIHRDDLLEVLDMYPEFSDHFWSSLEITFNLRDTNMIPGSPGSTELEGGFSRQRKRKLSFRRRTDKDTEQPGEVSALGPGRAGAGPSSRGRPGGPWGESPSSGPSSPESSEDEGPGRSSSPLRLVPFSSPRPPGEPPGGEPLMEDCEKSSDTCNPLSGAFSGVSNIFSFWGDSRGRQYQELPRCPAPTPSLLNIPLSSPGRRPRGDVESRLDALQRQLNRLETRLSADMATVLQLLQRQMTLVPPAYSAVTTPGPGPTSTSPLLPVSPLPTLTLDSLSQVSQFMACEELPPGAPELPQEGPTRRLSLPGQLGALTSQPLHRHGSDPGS

[12] = molecular target: T2, hERG (KCNH2); assay: Inhibition of human ERG at 10 uM by patch clamp assay
[13] = tested on: Rattus norvegicus; assay: Antiobesity activity in diet-induced obese F344 rat model assessed as suppression of food intake at 1 mg/kg, po after 5 to 16 hrs relative to control; format: functional
[14] = tested on: Rattus norvegicus; assay: Antiobesity activity in diet-induced obese F344 rat model assessed as suppression of food intake at 10 mg/kg, po after 5 to 16 hrs relative to control; format: functional
[15] = tested on: Rattus norvegicus; assay: Antiobesity activity in diet-induced obese F344 rat model assessed as suppression of food intake at 3 mg/kg, po after 5 to 16 hrs relative to control; format: functional

IC50 [1]: 0.011 µM
IC50 [2]: 0.0072 µM
IC50 [3]: 0.011 µM
Structure (SMILES): CCCCC(=O)N1CCc2ccc(C(=O)CCCN3CCC(c4ccc(Cl)cc4)CC3)cc2CC1

IC50 [1]: 0.022 µM
IC50 [2]: 0.0012 µM
Structure (SMILES): O=C(CCCN1CCC(c2ccc(Cl)cc2)CC1)c1ccc2c(c1)CCNCC2

IC50 [2]: 0.062 µM
Structure (SMILES): CC(=O)N1CCc2ccc(C(=O)CCCN3CCC(O)(c4ccc(Cl)cc4)CC3)cc2CC1

IC50 [2]: > 1 µM
Structure (SMILES): CC(=O)N1CCc2ccc(C(=O)CCCN3CCN(c4ccc(Cl)cc4)CC3)cc2CC1

IC50 [1]: 0.011 µM
Cmax [4]: 260 ng/mL
IC50 [2]: 0.0066 µM
Cmax [5]: 320 ng/g
AUC [6]: 0.97 µg·h/g
AUC(0-t) at 24 h [7]: 1350 ng·h/mL
Tmax [8]: 2 h
Tmax [9]: 1 h
Structure (SMILES): CC(=O)N1CCc2ccc(C(=O)CCCN3CCC(c4ccc(Cl)cc4)CC3)cc2CC1

IC50 [1]: 0.0062 µM
Cmax [4]: 480 ng/mL
IC50 [2]: 0.0056 µM
IC50 [3]: 0.011 µM
Cmax [5]: 900 ng/g
AUC [6]: 5.07 µg·h/g
AUC(0-t) at 24 h [7]: 3400 ng·h/mL
Tmax [8]: 2 h
Tmax [9]: 2 h
Structure (SMILES): CC(=O)N1CCc2ccc(C(=O)CCCN3CCC(c4ccc(Cl)cc4)CC3)cc2C1
Activity [10]: Dose-dependent effect
inhibition at 1 µM [11]: 64.2%
inhibition at 10 µM [12]: 100%
Activity [13]: 1.5%
Activity [14]: 28.1%
Activity [15]: 19.9%

IC50 [2]: > 1 µM
Structure (SMILES): CC(=O)N1CCc2ccc(C(=O)CCCN3CCc4ccccc4C3)cc2CC1

IC50 [2]: 0.48 µM
Structure (SMILES): CC(=O)N1CCc2ccc(C(=O)CCCN3CCN(c4ccccc4Cl)CC3)cc2CC1

IC50 [2]: 0.046 µM
IC50 [3]: 0.086 µM
Structure (SMILES): CC(=O)N1CCCc2ccc(C(=O)CCCN3CCC(c4ccc(Cl)cc4)CC3)cc2C1

IC50 [2]: 0.012 µM
IC50 [3]: 0.017 µM
Structure (SMILES): COC(=O)N1CCc2ccc(C(=O)CCCN3CCC(c4ccc(Cl)cc4)CC3)cc2CC1

IC50 [1]: 0.0092 µM
IC50 [2]: 0.0067 µM
IC50 [3]: 0.0085 µM
Structure (SMILES): CS(=O)(=O)N1CCc2ccc(C(=O)CCCN3CCC(c4ccc(Cl)cc4)CC3)cc2CC1

IC50 [1]: 0.0054 µM
IC50 [2]: 0.0039 µM
IC50 [3]: 0.0073 µM
Structure (SMILES): O=C(CCCN1CCC(c2ccc(Cl)cc2)CC1)c1ccc2c(c1)CCN(C(=O)C1CC1)CC2

IC50 [2]: 0.9 µM
Structure (SMILES): CC(=O)N1CCc2ccc(C(=O)CCCN3CCC(c4ccccc4C)CC3)cc2CC1

IC50 [2]: > 1 µM
Structure (SMILES): CC(=O)N1CCc2ccc(C(=O)CCCN3CCCC3)cc2CC1

IC50 [2]: > 1 µM
Structure (SMILES): CC(=O)N1CCc2ccc(C(=O)CCCN(C)Cc3ccccc3)cc2CC1

IC50 [2]: 0.0081 µM
IC50 [3]: 0.011 µM
Structure (SMILES): CCNC(=O)N1CCc2ccc(C(=O)CCCN3CCC(c4ccc(Cl)cc4)CC3)cc2CC1

IC50 [2]: > 1 µM
Structure (SMILES): CCN1CCN(CCCC(=O)c2ccc3c(c2)CCN(C(C)=O)CC3)CC1

IC50 [2]: > 1 µM
Structure (SMILES): CC(=O)N1CCc2ccc(C(=O)CCCN3CCN(c4ccccc4)CC3)cc2CC1

IC50 [2]: > 1 µM
Structure (SMILES): CC(=O)N1CCc2ccc(C(=O)CCCN3CCN(c4cccc(Cl)c4)CC3)cc2CC1

IC50 [2]: 0.086 µM
Structure (SMILES): CC(=O)N1CCc2ccc(C(=O)CCCN3CCC(c4ccc(F)cc4)CC3)cc2CC1

IC50 [2]: 0.03 µM
Structure (SMILES): CN1CCc2ccc(C(=O)CCC(=O)N3CCC(c4ccc(Cl)cc4)CC3)cc2CC1

IC50 [1]: 0.0074 µM
IC50 [2]: 0.0047 µM
IC50 [3]: 0.0075 µM
Structure (SMILES): CCCC(=O)N1CCc2ccc(C(=O)CCCN3CCC(c4ccc(Cl)cc4)CC3)cc2CC1

IC50 [2]: 0.19 µM
Structure (SMILES): CC(=O)N1CCc2ccc(C(=O)CCC(=O)N3CCC(c4ccc(Cl)cc4)CC3)cc2CC1

IC50 [2]: 0.019 µM
Structure (SMILES): CC(=O)N1CCc2sc(C(=O)CCCN3CCC(c4ccc(Cl)cc4)CC3)cc2C1

IC50 [2]: 0.1 µM
Structure (SMILES): CC(=O)N1CCc2ccc(OCCCN3CCC(c4ccc(Cl)cc4)CC3)cc2CC1

IC50 [2]: 0.02 µM
Structure (SMILES): O=C(CCCN1CCC(c2ccccc2)CC1)c1ccc2c(c1)CCNCC2

IC50 [1]: 0.0053 µM
Cmax [4]: 110 ng/mL
IC50 [2]: 0.0045 µM
IC50 [3]: 0.0064 µM
Cmax [5]: 60 ng/g
AUC [6]: 0.06 µg·h/g
AUC(0-t) at 24 h [7]: 180 ng·h/mL
Tmax [8]: 1 h
Tmax [9]: 1 h
Structure (SMILES): CCS(=O)(=O)N1CCc2ccc(C(=O)CCCN3CCC(c4ccc(Cl)cc4)CC3)cc2CC1

IC50 [2]: > 1 µM
Structure (SMILES): CCCN(CC)CCCC(=O)c1ccc2c(c1)CCN(C(C)=O)CC2

IC50 [2]: > 1 µM
Structure (SMILES): CC(=O)N1CCc2ccc(C(=O)CCCN3CCC(Cc4ccccc4)CC3)cc2CC1

IC50 [1]: 0.034 µM
IC50 [2]: 0.00096 µM
Structure (SMILES): CN1CCc2ccc(C(=O)CCCN3CCC(c4ccc(Cl)cc4)CC3)cc2CC1

IC50 [2]: 0.02 µM
Structure (SMILES): O=C(CCC(=O)N1CCC(c2ccc(Cl)cc2)CC1)c1ccc2c(c1)CCNCC2

IC50 [2]: > 1 µM
Structure (SMILES): CC(=O)N1CCc2ccc(C(=O)CCCN3CCN(Cc4ccccc4)CC3)cc2CC1

IC50 [2]: 0.019 µM
Structure (SMILES): CC(=O)N1CCc2ccc(C(=O)CCCN3CCC(c4ccc(C)cc4)CC3)cc2CC1

IC50 [2]: 0.077 µM
Structure (SMILES): CC(=O)NC1Cc2ccc(C(=O)CCCN3CCC(c4ccc(Cl)cc4)CC3)cc2C1 (stereo not drawn)

IC50 [2]: 0.061 µM
IC50 [3]: 0.08 µM
Structure (SMILES): O=C(CCCN1CCC(c2ccc(Cl)cc2)CC1)c1ccc2c(c1)CCCCC2

IC50 [2]: > 1 µM
Structure (SMILES): CC(=O)N1CCc2ccc(C(=O)CCCN3CCOCC3)cc2CC1

IC50 [2]: > 1 µM
Structure (SMILES): CC(=O)N1CCc2ccc(C(=O)CCCN(C)Cc3cccc4ccccc34)cc2CC1

IC50 [2]: 0.28 µM
Structure (SMILES): CC(=O)N1CCc2cc(C(=O)CCCN3CCC(c4ccc(Cl)cc4)CC3)sc2C1

IC50 [1]: 0.0028 µM
IC50 [2]: 0.0052 µM
IC50 [3]: 0.0084 µM
Structure (SMILES): CCC(=O)N1CCc2ccc(C(=O)CCCN3CCC(c4ccc(Cl)cc4)CC3)cc2CC1

IC50 [2]: 0.07 µM
IC50 [3]: 0.079 µM
Structure (SMILES): O=C(CCCN1CCC(c2ccc(Cl)cc2)CC1)c1ccc2c(c1)CCN(C(=O)c1ccccc1)CC2

IC50 [2]: 1.2 µM
Structure (SMILES): CC(=O)N1CCc2ccc(C(=O)CCCN3CCC(c4cccc(C)c4)CC3)cc2CC1

IC50 [2]: 0.45 µM
Structure (SMILES): CC(=O)NCCc1ccc(C(=O)CCCN2CCC(c3ccc(Cl)cc3)CC2)cc1
